Laboratory results taken from PMC8092417 (Anti-cancer drugs, 2020).
pIC50: −log10 of the molar value.

Experiments:
[1] = system: MDA-MB-231 cells; test: qRT-PCR of epithelial and mesenchymal genes; type: cell-based, human; settings: MDA-MB-231, 1 μM, 72 hours
In short: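 MDA-MB-231 cells in 5% charcoal-stripped DMEM were pre-exposed for 72 h to test compound (1 μM) or DMSO. RNA was then isolated and gene expression measured by quantitative real-time PCR.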

[2] = target: T1, NEK2 (Homo sapiens, UniProt P51955); test: Kinase inhibition assay; type: biochemical; settings: 1 μM
T1 sequence (P51955 1-445): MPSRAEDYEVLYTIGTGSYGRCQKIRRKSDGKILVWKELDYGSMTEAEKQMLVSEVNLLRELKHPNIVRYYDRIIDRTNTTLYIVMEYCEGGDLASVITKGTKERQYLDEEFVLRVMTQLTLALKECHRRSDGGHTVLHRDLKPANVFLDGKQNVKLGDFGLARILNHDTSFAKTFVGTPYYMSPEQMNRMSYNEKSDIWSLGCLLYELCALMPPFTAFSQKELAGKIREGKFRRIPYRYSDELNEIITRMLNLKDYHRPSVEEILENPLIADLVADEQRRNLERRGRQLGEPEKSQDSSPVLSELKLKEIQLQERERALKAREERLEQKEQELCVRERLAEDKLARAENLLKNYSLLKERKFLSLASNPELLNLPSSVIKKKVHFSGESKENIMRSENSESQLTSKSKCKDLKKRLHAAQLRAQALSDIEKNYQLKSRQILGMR

[3] = system: MDA-MB-231 cells; test: Crystal violet staining, cells remaining / viability dose-response; type: cell-based, human
In short: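 Cells were plated at 5,000/well in 5% charcoal-stripped DMEM for 48 h, then exposed to test compound or DMSO vehicle for 72 h at 37 °C, 5% CO2. They were fixed with glutaraldehyde for 20 min and stained for 20 min with 0.1% crystal violet in 90% methanol. After overnight drying, cells were lysed in 33% acetic acid and read at 620 nm. Signal was normalized to DMSO and plotted as dose-response.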

[4] = target: BRSK2 (Homo sapiens, UniProt Q8IWQ3); test: Kinase inhibition assay; type: biochemical; settings: 1 μM
[5] = system: BT-549 cells; test: qRT-PCR of epithelial and mesenchymal genes; type: cell-based, human; settings: BT-549, 1 μM, 72 hours
In short: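 Cells were treated 72 h with test compound (1 μM) or DMSO. Total RNA was column-isolated and checked for quantity and quality by absorbance (260, 280 nm). Then 2 μg total RNA was reverse-transcribed and gene expression measured by qRT-PCR.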

[6] = target: PLK1 (Homo sapiens, UniProt P53350); test: Kinase inhibition assay; type: biochemical; settings: 1 μM
[7] = system: PDX organoids (PDX-Os) created from TU-BcX-4IC; test: Live/dead fluorescence stain of patient-derived organoids; type: cell-based; settings: 1 μM, 72 hours, Calcein-AM/EthD-III
In short: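 Explants (2 × 2 mm) from passaged TU-BcX-4IC tumours were grown out for 7 days in 3D culture, giving mixed tumour and stromal cells. Organoids were moved to ultra-low-attachment spheroid wells and exposed to test compound or DMSO for 72 h. They were then stained with Calcein-AM (2 μM, live) and EthD-III (5 μM, dead) and imaged by confocal microscopy, 5 images per well.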

[8] = system: TU-BcX-49S cells; test: qRT-PCR of epithelial and mesenchymal genes; type: cell-based, human
[9] = system: HLA+CD44+CD24- cancer stem cells of TU-BcX-4IC-implanted mice; test: Flow cytometry for circulating cancer stem cells in peripheral blood; type: in vivo, SCID/Beige mice; settings: 25 mg/kg bid, vs DMSO vehicle
In short: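 Female SCID/Beige mice (n=5/group) carried TU-BcX-4IC tumor implants (3 × 3 mm) in the mammary fat pads and received i.p. test compound or DMSO vehicle twice daily for 15 days. Intracardiac blood was stored in EDTA […], RBC-lysed ([…] NH4Cl, pH 7.2–7.4), Fc-blocked, and stained with anti-human CD24, EpCAM and CD44. At least 5000 events were analyzed; n=4 mice/group; mean ± SEM.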

PLK1, sequence (P53350 whole entry): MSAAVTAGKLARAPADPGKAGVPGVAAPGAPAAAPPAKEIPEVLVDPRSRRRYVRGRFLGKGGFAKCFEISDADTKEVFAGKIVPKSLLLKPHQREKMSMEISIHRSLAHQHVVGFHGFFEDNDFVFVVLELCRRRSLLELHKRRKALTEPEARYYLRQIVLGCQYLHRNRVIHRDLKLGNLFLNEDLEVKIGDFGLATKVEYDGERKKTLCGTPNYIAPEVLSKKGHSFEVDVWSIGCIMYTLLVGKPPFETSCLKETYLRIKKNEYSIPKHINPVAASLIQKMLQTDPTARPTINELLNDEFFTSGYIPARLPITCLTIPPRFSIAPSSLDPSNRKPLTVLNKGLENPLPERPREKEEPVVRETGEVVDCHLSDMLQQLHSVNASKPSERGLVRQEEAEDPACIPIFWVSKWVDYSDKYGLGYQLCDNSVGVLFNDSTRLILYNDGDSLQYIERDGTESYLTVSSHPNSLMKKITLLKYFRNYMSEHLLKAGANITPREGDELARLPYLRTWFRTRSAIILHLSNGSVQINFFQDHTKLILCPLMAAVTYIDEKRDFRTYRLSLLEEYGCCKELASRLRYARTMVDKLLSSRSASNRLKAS
BRSK2, sequence (Q8IWQ3 whole entry): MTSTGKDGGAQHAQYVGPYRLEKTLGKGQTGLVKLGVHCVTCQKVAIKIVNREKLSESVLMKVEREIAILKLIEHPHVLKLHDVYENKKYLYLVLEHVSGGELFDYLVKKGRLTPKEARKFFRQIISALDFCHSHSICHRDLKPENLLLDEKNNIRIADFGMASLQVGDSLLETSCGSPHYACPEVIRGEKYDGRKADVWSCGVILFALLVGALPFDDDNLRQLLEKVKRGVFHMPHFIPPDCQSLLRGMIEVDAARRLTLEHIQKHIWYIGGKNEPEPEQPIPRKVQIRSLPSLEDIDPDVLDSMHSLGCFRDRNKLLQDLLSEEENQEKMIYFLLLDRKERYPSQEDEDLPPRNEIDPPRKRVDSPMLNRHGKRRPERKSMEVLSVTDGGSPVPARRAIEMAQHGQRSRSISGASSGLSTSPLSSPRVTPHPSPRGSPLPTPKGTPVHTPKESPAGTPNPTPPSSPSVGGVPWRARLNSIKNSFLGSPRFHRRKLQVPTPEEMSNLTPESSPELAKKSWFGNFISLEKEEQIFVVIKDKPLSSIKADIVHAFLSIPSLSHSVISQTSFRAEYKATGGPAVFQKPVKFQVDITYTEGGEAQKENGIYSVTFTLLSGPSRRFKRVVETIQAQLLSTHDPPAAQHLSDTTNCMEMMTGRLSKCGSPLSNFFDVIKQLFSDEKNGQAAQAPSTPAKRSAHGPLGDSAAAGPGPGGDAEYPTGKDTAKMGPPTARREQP

SMILES: C[C@@H](Oc1cc(-n2cnc3ccc(NC(=O)NC(C)(C)C)cc32)sc1C(N)=O)c1ccccc1Cl [GSK346294A]
- MMP9 mRNA expression [1]: downregulated MMP9 expression, but not significantly
- cFOS mRNA expression [1]: suppressive effects in all three TNBC cell lines, although not significantly
- Binding activity to NEK2 [2]: 5%
- pIC50 ([3]; Homo sapiens, MDA-MB-231, 72 h, read-out: IC-50, number of cells remaining): 4.30
- Number of cells remaining compared to DMSO controls ([3]; MDA-MB-231, 1 μM, 72 hours): decreased the number of cells remaining
- Activity against BRSK2 [4]: moderate activity
- CDH1 mRNA expression [5]: significantly reduced CDH1 mRNA expression
- MMP9 mRNA expression [5]: Neither GSK346294A nor GSK448459A affected MMP9 expression
- SNAI1 mRNA expression [5]: no significant effects on SNAI1 expression
- cFOS mRNA expression [5]: suppressive effects in all three TNBC cell lines, although not significantly
- Activity against PLK1 [6]: strong activity
- Cytotoxicity to PDX organoids [7]: not cytotoxic
- cFOS mRNA expression [8]: Neither GSK346294A nor GSK448459A suppressed cFOS mRNA expression
- CDH1 mRNA expression ([8]; compared to DMSO controls): increased CDH1 expression
- CSC populations in peripheral blood [9]: suppressed the CSC populations in the peripheral blood of mice implanted with TU-BcX-4IC tumors, although not significantly
